“And” between values parts separate entries of the source, which are not always exact repeats. Identical values can stand only once.

Among the data in ChEMBL document CHEMBL1134525, “Novel N-(arylalkyl)indol-3-ylglyoxylylamides targeted as ligands of the benzodiazepine receptor: synthesis, biological evaluation, and molecular modeling analysis of the structure-activity relationships” (J Med Chem, 2001) are Ki, inhibition and Ratio values, retold here.

In test [1] the target is GABA-A receptor; anion channel. As to the kind of experiment: Inhibition of [3H]- flumazenil binding to benzodiazepine receptor in bovine brain membranes. The class given is cell membranes. Put shortly: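 Bovine brain membranes were freeze-thawed, washed by suspension and centrifugation in 50 mM tris-citrate pH 7.4, then used for competition binding against [3H]flumazenil. Specific binding inhibition was first measured at a fixed 10 µM. Protein was measured by the Lowry method.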

For test [2], the target named is T1, GABA A receptor alpha-5/beta-3/gamma-2 (Rattus norvegicus) (UniProt P18508+P19969+P63079). As to the kind of experiment: Inhibition of [3H]flumazenil binding to rat alpha-5-beta-3-gamma-2 GABA-A receptor subunits expressed in HEK293 cells at 10 uM. The class given is cell-based. The procedure, abridged:
(§1)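 Membranes came from HEK293 clonal lines expressing rat GABAA subtypes, grown in MEM/EBSS with 10% FCS, 2 mM glutamine and penicillin/streptomycin at 37 °C in 5% CO2. Membranes were homogenized and centrifuged (48 000 × g, 30 min, 4 °C) in 10 mM K-phosphate pH 7.4 and resuspended with 100 mM KCl. […] Nonspecific binding was defined with 10^-5 M diazepam. Results are the mean of three determinations.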

Test [3] addresses GABA A receptor alpha-3/beta-2/gamma-2 (Rattus norvegicus, UniProt P18508+P20236+P63138). The test is described as follows: (§2) Inhibition of [3H]flumazenil binding to rat alpha-3-beta-2-gamma-2 GABA-A receptor subunits expressed in HEK293 cells. The test is classed as cell-based. The procedure, abridged: as §1
The target in test [4] is GABA-A receptor; alpha-1/beta-2/gamma-2 (Rattus norvegicus, UniProt P18508+P62813+P63138). The test is described as follows: Inhibition of [3H]flumazenil binding to rat alpha-1-beta-2-gamma-2 GABA-A receptor subunits expressed in HEK293 cells. The class given is cell-based. Put shortly: as §1
Chain of GABA-A receptor; alpha-1/beta-2/gamma-2 (P18508 whole entry): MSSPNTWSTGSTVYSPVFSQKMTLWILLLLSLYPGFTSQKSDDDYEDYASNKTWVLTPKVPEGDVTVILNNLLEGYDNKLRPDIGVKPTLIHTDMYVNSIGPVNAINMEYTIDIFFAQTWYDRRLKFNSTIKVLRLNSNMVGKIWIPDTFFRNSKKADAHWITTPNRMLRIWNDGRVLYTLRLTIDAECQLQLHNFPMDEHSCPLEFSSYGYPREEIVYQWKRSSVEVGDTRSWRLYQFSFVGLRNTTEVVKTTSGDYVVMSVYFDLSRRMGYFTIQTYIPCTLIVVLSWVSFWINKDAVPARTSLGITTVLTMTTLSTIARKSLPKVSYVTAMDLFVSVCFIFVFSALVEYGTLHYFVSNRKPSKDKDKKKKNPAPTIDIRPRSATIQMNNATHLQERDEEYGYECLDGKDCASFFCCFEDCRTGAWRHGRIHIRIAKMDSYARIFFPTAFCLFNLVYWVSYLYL
Chain of GABA-A receptor; alpha-1/beta-2/gamma-2 (P62813 whole entry): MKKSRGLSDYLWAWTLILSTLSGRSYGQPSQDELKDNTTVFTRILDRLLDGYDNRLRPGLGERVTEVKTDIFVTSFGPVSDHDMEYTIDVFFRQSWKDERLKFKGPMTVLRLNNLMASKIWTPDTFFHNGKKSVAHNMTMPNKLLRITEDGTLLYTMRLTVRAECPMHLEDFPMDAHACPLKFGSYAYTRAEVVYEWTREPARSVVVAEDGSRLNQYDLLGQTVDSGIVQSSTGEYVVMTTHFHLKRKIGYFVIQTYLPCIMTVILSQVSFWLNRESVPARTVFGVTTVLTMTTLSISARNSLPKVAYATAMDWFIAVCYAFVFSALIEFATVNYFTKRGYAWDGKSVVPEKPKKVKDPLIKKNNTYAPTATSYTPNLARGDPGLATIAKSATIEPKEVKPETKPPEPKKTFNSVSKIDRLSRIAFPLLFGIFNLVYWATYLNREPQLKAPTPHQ
Chain of GABA-A receptor; alpha-1/beta-2/gamma-2 (P63138 whole entry): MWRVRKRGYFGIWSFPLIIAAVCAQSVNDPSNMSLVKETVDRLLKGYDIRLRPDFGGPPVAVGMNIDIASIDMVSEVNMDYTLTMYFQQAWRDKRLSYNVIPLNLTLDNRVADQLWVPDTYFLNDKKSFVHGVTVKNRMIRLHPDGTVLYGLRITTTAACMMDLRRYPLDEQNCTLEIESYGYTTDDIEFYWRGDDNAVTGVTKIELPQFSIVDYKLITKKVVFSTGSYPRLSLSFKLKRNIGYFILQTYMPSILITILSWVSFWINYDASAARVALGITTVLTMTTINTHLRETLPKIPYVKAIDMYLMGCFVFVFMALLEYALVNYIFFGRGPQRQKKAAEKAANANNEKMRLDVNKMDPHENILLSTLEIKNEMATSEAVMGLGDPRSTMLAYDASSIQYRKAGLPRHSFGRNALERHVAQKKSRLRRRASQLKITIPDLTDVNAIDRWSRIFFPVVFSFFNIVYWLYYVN
The nature of test [5]: Ratio of Ki with out GABA and with GABA.
Test [6] addresses T1, GABA A receptor alpha-5/beta-3/gamma-2 (Rattus norvegicus). The conditions noted are these: HEK293, 10 uM.
For test [7], the target named is GABA-A receptor; anion channel (Bos taurus) (UniProt P10063+P08220+P20237+P08219+P10064+P22300). The test is described as follows: Relative bindign to GABA-A receptor in the presence and absence of GABA (GABA shift), Ki(-GABA)/Ki(+GABA). The test is classed as protein-complex assay. The procedure, abridged:
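[3H]flumazenil displacement Ki was measured both with and without GABA, using exhaustively washed bovine brain membranes or HEK293 membranes expressing rat α1β2γ2, α3β2γ2 or α5β3γ2. GABA ratio = Ki(without GABA)/Ki(with GABA).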

For test [8], the target named is GABA A receptor alpha-5/beta-3/gamma-2 (Rattus norvegicus, UniProt P18508+P19969+P63079). As to the kind of experiment: Inhibition of [3H]flumazenil binding to rat alpha-5-beta-3-gamma-2 GABA-A receptor subunits expressed in HEK293 cells. The test is classed as cell-based. The procedure, abridged: as §1
Chain of GABA A receptor alpha-5/beta-3/gamma-2 (P18508 whole entry): as the sequence (P18508 whole entry) above
Chain of GABA A receptor alpha-5/beta-3/gamma-2 (P19969 whole entry): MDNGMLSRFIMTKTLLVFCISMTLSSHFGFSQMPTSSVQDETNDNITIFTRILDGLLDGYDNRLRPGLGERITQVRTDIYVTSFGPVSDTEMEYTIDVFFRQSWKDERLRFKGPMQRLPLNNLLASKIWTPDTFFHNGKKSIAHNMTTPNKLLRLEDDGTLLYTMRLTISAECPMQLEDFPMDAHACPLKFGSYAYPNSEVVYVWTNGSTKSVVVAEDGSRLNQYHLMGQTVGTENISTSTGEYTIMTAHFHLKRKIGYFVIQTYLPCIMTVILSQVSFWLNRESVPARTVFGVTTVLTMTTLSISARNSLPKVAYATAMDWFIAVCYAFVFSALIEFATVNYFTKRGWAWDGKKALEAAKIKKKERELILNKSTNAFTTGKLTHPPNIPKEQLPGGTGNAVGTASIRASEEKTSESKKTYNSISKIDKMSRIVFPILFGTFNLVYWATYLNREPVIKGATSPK
Chain of GABA A receptor alpha-5/beta-3/gamma-2 (P63079 whole entry): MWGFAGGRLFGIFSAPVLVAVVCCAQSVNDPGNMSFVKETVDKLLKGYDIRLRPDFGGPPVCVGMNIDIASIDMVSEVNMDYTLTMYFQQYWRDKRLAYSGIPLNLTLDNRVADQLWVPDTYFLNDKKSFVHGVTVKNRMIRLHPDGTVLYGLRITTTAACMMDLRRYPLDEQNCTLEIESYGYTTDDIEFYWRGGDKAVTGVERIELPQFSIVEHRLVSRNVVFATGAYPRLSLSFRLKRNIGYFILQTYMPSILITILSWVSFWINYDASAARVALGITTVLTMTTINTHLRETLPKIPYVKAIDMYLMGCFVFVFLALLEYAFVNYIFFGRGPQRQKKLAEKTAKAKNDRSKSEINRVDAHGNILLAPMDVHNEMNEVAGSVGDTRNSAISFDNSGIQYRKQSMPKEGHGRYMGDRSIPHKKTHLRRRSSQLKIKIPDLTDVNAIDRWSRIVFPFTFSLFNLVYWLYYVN
Test [9] deals with GABA A receptor alpha-3/beta-2/gamma-2 (Rattus norvegicus) (UniProt P18508+P20236+P63138). The description is as §2. The class given is cell-based. The procedure, abridged:
as §1

Chain of GABA A receptor alpha-3/beta-2/gamma-2 (P18508 whole entry): as the sequence (P18508 whole entry) above
Chain of GABA A receptor alpha-3/beta-2/gamma-2 (P20236 whole entry): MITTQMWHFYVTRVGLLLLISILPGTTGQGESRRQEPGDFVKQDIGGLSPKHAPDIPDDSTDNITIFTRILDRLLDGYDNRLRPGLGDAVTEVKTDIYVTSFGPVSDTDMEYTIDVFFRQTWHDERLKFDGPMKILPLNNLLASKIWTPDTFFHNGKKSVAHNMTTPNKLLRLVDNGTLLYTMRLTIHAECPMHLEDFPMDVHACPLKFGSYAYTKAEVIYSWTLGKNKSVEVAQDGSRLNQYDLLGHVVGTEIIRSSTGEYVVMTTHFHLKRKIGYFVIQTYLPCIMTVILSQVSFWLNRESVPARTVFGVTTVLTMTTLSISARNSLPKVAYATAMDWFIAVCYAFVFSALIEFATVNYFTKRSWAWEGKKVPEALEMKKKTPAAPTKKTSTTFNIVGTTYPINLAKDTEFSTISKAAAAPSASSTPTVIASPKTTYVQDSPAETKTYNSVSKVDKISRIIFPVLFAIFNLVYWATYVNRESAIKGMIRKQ
Chain of GABA A receptor alpha-3/beta-2/gamma-2 (P63138 whole entry): as the sequence (P63138 whole entry) above

Consider `O=C(C(=O)N1Cc2ccccc2C1)c1c[nH]c2ccccc12`, for which the Ki in [1] worked out at 123 nM; in test [3], 3200 nM; in test [4], 224 nM. In test [2], this molecule came in with an inhibition of 43%. In test [5], the Ratio is 1.06 and 1.1.
For the molecule `Cc1ccc(-c2nc3ccc(C)cn3c2CC(=O)N(C)C)cc1`, in [6], the inhibition stood at 35%.
`O=C(N[C@@H]1CCc2ccccc21)C(=O)c1c[nH]c2ccc([N+](=O)[O-])cc12`: the Ki in [1] was 28 nM; in [3] it was 1960 nM; in [4], 9 nM; in test [8], 95 nM. Also, the Ratio in test [7] was 1.13; in test [5] it was 1.12 and 0.98.
Turning to `C[C@@H](NC(=O)C(=O)c1c[nH]c2ccccc12)c1ccccc1`, the Ki in [1] worked out at 1310 nM; in test [4], 1150 nM; in test [8] it was 5500 nM. In addition, in test [9], the inhibition was determined as 5%.
Consider `O=C(N[C@@H]1CCc2ccccc21)C(=O)c1c[nH]c2ccccc12`, for which the Ki stood at 675 nM in [1], 225 nM in test [4] and 2160 nM in [8]. Besides, the inhibition in test [9] was 28%.
